The record followed here is ChEMBL document CHEMBL1139082, “A potent and orally active HIV-1 integrase inhibitor” (Bioorg Med Chem Lett, 2007).

One series has as its system Plasma. The experiment in a line: Fraction unbound in human plasma after 30 mins by ultracentrifugation method. Format: ADME, cell-free. Conditions: 0.5 h. The procedure, abridged:
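14C-labelled compound was spiked into human plasma (pH 7.4) at final 1, 5 and 20 µM and incubated 30 min at 37 °C. Ultracentrifugation at 180,000g, 37 °C, overnight (~18 h). Supernatant aliquots were counted by liquid scintillation with quench correction; fu (%) = dpm in protein-free fraction / dpm in original plasma × 100.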

For the next series, the species on record is Homo sapiens. The experiment in a line: Protein binding in human plasma by ultrafiltration method. Conditions: read-out: PB (converted).
The subject of series [1] is Human immunodeficiency virus 1. The experiment in a line: Antiviral activity against HIV1 3B in MT4 cells assessed as decrease in HIV1 p24 core antigen in presence of normal human serum. It is filed as functional. Conditions: Human immunodeficiency virus 1, 3B. The procedure, abridged: (§1)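 MT-4 human T-lymphoid cells infected with HIV-1 IIIb, cultured with increasing inhibitor concentrations; readout is the decrease in p24 core antigen. IC95 is the concentration giving 95% inhibition of viral growth versus control. Line 1 used 10% fetal bovine serum; line 2 used 50% normal human serum. n ≥ 2; lower limit ~7 nM; SD ~2-fold.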

Series [2] has as its target Human immunodeficiency virus type 1 integrase (Human immunodeficiency virus 1, UniProt Q7ZJM1). The experiment in a line: Inhibition of HIV1 recombinant integrase catalyzed strand transfer activity.
Series [3] in a line: Partition coefficient, log P at pH 7.4. It is filed as physicochemical. Conditions: octanol/water. The procedure, abridged:
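Octanol/buffer partition measured by HPLC at each compound's maximum absorbance. Log P = log[(octanol area × octanol dilution)/(buffer area × buffer dilution)].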

The test system of series [4] is Human immunodeficiency virus 1. The experiment in a line: Antiviral activity against HIV1 3B in MT4 cells assessed as decrease in HIV1 p24 core antigen in presence of FBS. It is filed as functional. Conditions: Human immunodeficiency virus 1, 3B. The procedure, abridged: as §1
Series [5] in a line: Half life in rhesus monkey at 1 mg/kg, iv. On the set-up: dose 1 mg/kg, route intravenous. Conditions: in vivo. Format: ADME, organism-based, Macaca mulatta. The essentials: (§2)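 Dog and rhesus monkeys were given sodium salt intravenously at 1 mg/kg, dissolved in DMSO. Half-life (h) and clearance (mL/min/kg) were derived from plasma concentrations after iv dosing.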
Series [6] concerns Human immunodeficiency virus 1. The experiment in a line: Antiviral activity against HIV1 with integrase F121Y mutant. It is filed as functional, organism-based. The essentials:
(§3)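 HIV-1 carrying site-directed integrase mutations (mutations first seen in serial cell-culture passage under integrase inhibitors) tested in cell culture. Activity is expressed as fold loss in efficacy relative to wild-type virus.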

Series [7] is described as follows: Clearance in rhesus monkey at 1 mg/kg, iv. It is filed as ADME, organism-based, Macaca mulatta. Also on record: dose 1 mg/kg, route intravenous. Conditions: in vivo. The procedure, abridged:
as §2

Series [8] relates to Human immunodeficiency virus 1. The experiment in a line: Antiviral activity against HIV1 with integrase T125K mutant. It is filed as functional, organism-based. The essentials: as §3
Series [9] deals with Human immunodeficiency virus 1. The experiment in a line: Antiviral activity against HIV1 with integrase […] mutant. It is filed as functional, organism-based. The procedure, abridged:
as §3

The subject of series [10] is Human immunodeficiency virus 1. The experiment in a line: Antiviral activity against HIV1 with integrase T66l/M154l mutant. It is filed as functional, organism-based. The procedure, abridged:
as §3

A short description of series [11]: Oral bioavailability in dog at 1 mg/kg. Format: ADME, organism-based, Canis lupus familiaris. Conditions: in vivo. The essentials:
(§4)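 Sodium salt was ground and given orally at 1 mg/kg to dogs and rhesus monkeys as a 0.5% aqueous methylcellulose suspension. Percent bioavailability was taken after oral administration.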

Series [12] has as its system Human immunodeficiency virus 1. The experiment in a line: Antiviral activity against HIV1 with integrase V151l mutant. It is filed as functional, organism-based. The procedure, abridged: as §3
The nature of series [13]: Half life in dog at 1 mg/kg, iv. Format: ADME, organism-based, Canis lupus familiaris. On the set-up: dose 1 mg/kg, route intravenous. Conditions: in vivo. The essentials: as §2
The nature of series [14]: Solubility at pH 7.4 by equilibrium solubility assay. Format: physicochemical. Conditions: buffer. The procedure, abridged: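 Crystalline drug was suspended in 10 mM sodium phosphate, pH 7.4, and equilibrated at room temperature for 5 days. Aliquots were centrifuged 15,000 rpm for 15 min. Solution concentration was measured by HPLC at days 2 and 5 and taken as solubility.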

Series [15] concerns Human immunodeficiency virus 1. The experiment in a line: Antiviral activity against HIV1 with integrase N155S mutant. It is filed as functional, organism-based. The essentials: as §3
Series [16] is described as follows: Oral bioavailability in rat at 10 mg/kg. It is filed as ADME, organism-based. Conditions: in vivo. The essentials: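 Sodium salt was ground and given orally to rats at 10 mg/kg as a 1% aqueous methylcellulose solution/suspension. Percent bioavailability was taken after oral administration.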
For series [17], the system named is Human immunodeficiency virus 1. The experiment in a line: Antiviral activity against HIV1 with integrase T66l/S153Y mutant. It is filed as functional, organism-based. The procedure, abridged:
as §3

Series [18] can be described thus: Oral bioavailability in rhesus monkey at 1 mg/kg. It is filed as ADME, organism-based, Macaca mulatta. Conditions: in vivo. The procedure, abridged:
as §4

Series [19] can be described thus: Clearance in dog at 1 mg/kg, iv. Format: ADME, organism-based, Canis lupus familiaris. Conditions: in vivo. Also on record: dose 1 mg/kg, route intravenous. The essentials:
as §2

A short description of series [20]: Clearance in rat at 2 mg/kg, iv. Format: ADME, organism-based. On the set-up: dose 2 mg/kg, route intravenous. Conditions: in vivo. The procedure, abridged: (§5)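 Rats received the sodium salt intravenously at 2 mg/kg, dissolved in DMSO. Half-life (h) and clearance (mL/min/kg) were derived after iv administration.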
Series [21] is described as follows: Half life in rat at 2 mg/kg, iv. It is filed as ADME, organism-based. On the set-up: dose 2 mg/kg, route intravenous. Conditions: in vivo. The essentials: as §5

In brackets after ≈: the same amount, converted by molar mass. Activity calls are given as the source filed them.

Chain of Human immunodeficiency virus type 1 integrase (Q7ZJM1 whole entry): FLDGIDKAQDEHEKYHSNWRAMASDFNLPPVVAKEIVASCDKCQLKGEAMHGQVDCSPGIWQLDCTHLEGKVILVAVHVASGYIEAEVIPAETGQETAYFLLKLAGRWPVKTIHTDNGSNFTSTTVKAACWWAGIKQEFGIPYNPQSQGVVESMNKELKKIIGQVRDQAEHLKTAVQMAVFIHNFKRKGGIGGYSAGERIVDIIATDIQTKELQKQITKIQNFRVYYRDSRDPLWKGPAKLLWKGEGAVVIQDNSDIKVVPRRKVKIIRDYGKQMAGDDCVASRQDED

Compound `CNC(=O)c1cc(F)ccc1CN[14C](=O)c1nc(N2CCCCS2(=O)=O)c2cccnc2c1O` had an Activity in the series on Plasma of 15%.

In general, IC95 refers to the concentration needed for an effect of 95%. The term IC50 denotes the point on the concentration scale where inhibition reaches its midpoint. The logD is the decadic logarithm of the distribution of all forms, ionised or not, between an organic phase and buffer at a given pH. In the case of `CN(C)S(=O)(=O)c1cc(F)ccc1CNC(=O)c1nc(N2CCCCS2(=O)=O)c2cccnc2c1O`, the fraction unbound in the series listed under Homo sapiens is 0.03. For the same compound, the IC95 in series [1] was 0.094 µM; in series [4], 0.016 µM. The IC50 in [2] came to 30 nM. Also, the logD in [3] was 1.9.

For `CNC(=O)Cc1ccccc1CNC(=O)c1nc(N2CCCCS2(=O)=O)c2cccnc2c1O`, the fraction unbound in the series filed under Homo sapiens was 0.08. Also, the IC95 was 0.438 µM in [1] and 0.109 µM in series [4]. The IC50 in series [2] was found to be 7 nM. This compound also displayed a logD in series [3] of 1.

In general, half-life refers to the time needed for the level to fall by half in the phase considered. By clearance is commonly meant a measure of how efficiently the substance is removed, as volume per time. Broadly, the bioavailability is dose-corrected exposure relative to a reference, in per cent. By Solubility is commonly meant the concentration that dissolves in the medium under given conditions. Regarding `O=C(NCc1ccc(F)cc1)c1nc(N2CCCCS2(=O)=O)c2cccnc2c1O`, the values for the half-life in series [5], in series [13] and in series [21] were 42 min, 174 min and 72 min, respectively. For the same compound, the outcome in series [6], in [8], in series [9], in series [10], in [12] and in series [15] was Active. The outcome in [17] was Active. Moreover, the clearance in series [7] is 6.6 mL/min/kg; in series [19] it was 2 mL/min/kg; in [20], 2.8 mL/min/kg. Also, the results for the IC95 in series [1] and in [4] were 0.102 µM and 0.015 µM, respectively. For the same compound, the bioavailability amounted to 24% in [11], 41% in series [16] and 51% in series [18]. This compound also had a Solubility in series [14] of 210 ng/mL (≈ 0.488 µM). Also, the logD in [3] amounted to 2.1.

On to `O=C(NCc1ccccc1)c1nc(N2CCCCS2(=O)=O)c2cccnc2c1O`, for which the IC95 in [1] was determined as 1 µM; in series [4], 0.125 µM. The IC50 in [2] came to 10 nM. The logD in series [3] turned out to be 1.9.

On to `CN(C)C(=O)Cc1ccccc1CNC(=O)c1nc(N2CCCCS2(=O)=O)c2cccnc2c1O`, for which the fraction unbound in the series filed under Homo sapiens is 0.06. Further, the figures for the IC95 in [1] and in series [4] were 1 µM and 0.167 µM, respectively. In series [2], the IC50 turned out to be 14 nM. The compound also gave a logD in series [3] of 1.

`O=C(NCc1ccc(F)cc1)c1ncc2cccnc2c1O`: in the series filed under Homo sapiens, the fraction unbound was 0.01. For the same compound, in [1], the IC95 was determined as 5 µM. The compound further showed a logD in series [3] of 2.4.

By solubility (thermodynamic) is commonly meant the concentration in solution at equilibrium with solid. As to `CNC(=O)c1cc(F)ccc1CNC(=O)c1nc(N2CCCCS2(=O)=O)c2cccnc2c1O`, the fraction unbound in the series filed under Homo sapiens was 0.08. The half-life in series [5] was 84 min; in series [13], 108 min; in series [21], 72 min. Besides, the result in [6], in series [8], in series [9], in series [10], in [12] and in series [15] was Active. Besides, the outcome in series [17] was Active. Besides, the clearance in [7] was found to be 18.3 mL/min/kg; in [19], 2.8 mL/min/kg; in series [20] it was 8.6 mL/min/kg. The IC95 was 0.016 µM in series [1] and 0.007 µM in series [4]. For the same compound, the values for the bioavailability in series [11], in series [16] and in [18] were 65%, 45% and 23%, respectively. In addition, the thermodynamic solubility in series [14] was determined as 2.3 µg/mL (≈ 4.72 µM). The IC50 in series [2] stood at 10 nM. The compound also returned a logD in series [3] of 1.6.

With `CN(C)C(=O)c1cc(F)ccc1CNC(=O)c1nc(N2CCCCS2(=O)=O)c2cccnc2c1O`, the fraction unbound in the series listed under Homo sapiens was 0.1. The IC95 in series [1] came to 0.063 µM; in series [4], 0.023 µM. Also, the IC50 in series [2] was found to be 110 nM. In series [3], this compound had a logD of 1.

In turn, `O=[14C](NCc1ccc(F)cc1)c1nc(N2CCCCS2(=O)=O)c2cccnc2c1O` displayed an Activity with Plasma of 1.5%.

Turning to `CNC(=O)c1cc(F)ccc1CNC(=O)c1ncc2cccnc2c1O`, the fraction unbound in the series listed under Homo sapiens was 0.02. Further, in series [1], the IC95 came to 1.04 µM. In addition, the IC50 in [2] turned out to be 51 nM. Further, the logD in series [3] amounted to 1.4.

`CNS(=O)(=O)c1cc(F)ccc1CNC(=O)c1nc(N2CCCCS2(=O)=O)c2cccnc2c1O`: the fraction unbound in the series filed under Homo sapiens was 0.01. The IC95 in series [1] was 0.125 µM; in [4], < 0.008 µM. The IC50 in series [2] is 45 nM. The compound further came in with a logD in series [3] of 1.9.
